Tests used:
[1] = target: T1, 5-hydroxytryptamine receptor 1A (Homo sapiens) (UniProt P08908); experiment: Binding affinity for 5-hydroxytryptamine 1A receptor was determined by incubating human 5-hydroxytryptamine 1A receptor transfected CHO cells with [3H]8-OH-DPAT; assay type: cell-based; parameters: concentration or dose not given beside the values; settings: concentration not given here
T1 sequence (whole entry): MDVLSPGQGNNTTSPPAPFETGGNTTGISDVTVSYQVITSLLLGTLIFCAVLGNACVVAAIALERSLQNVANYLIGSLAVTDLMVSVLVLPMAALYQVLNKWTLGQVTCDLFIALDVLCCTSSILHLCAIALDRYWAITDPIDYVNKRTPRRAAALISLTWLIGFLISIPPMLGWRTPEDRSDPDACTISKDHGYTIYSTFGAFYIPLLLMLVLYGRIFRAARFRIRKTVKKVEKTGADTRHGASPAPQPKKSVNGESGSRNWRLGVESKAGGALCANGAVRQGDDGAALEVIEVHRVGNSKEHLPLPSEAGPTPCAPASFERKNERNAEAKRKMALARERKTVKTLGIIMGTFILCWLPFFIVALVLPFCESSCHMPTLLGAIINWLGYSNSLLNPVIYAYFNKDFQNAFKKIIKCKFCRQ
Method in brief: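 Displacement of [3H]-8-OH-DPAT binding in CHO cells transfected with human 5-HT1A receptors. Test compound at six concentrations, triplicate wells per experiment. IC50 converted to Ki (Cheng–Prusoff) and reported as the mean of 2–3 independent experiments.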

[2] = target: Sodium-dependent serotonin transporter (Rattus norvegicus, UniProt P31652); experiment: In vitro for its binding affinity for serotonin transporter RB5-HT-T in rat cortical membranes; assay type: cell membranes
Method in brief: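 Serotonin transporter affinity (RB5-HT-T). Compound tested at six concentrations in triplicate. Ki calculated from IC50 by Cheng–Prusoff and given as the mean of 2–3 experiments.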

[3] = target: Adrenergic receptor alpha-1 (Rattus norvegicus) (UniProt P15823+P23944+P43140); experiment: In vitro inhibition of [3H]prazosin binding to rat Alpha-1 adrenergic receptors on cortical membranes at 1 uM.; assay type: cell membranes; settings: Membrane
[4] = target: T2, Adrenergic receptor alpha-1 (Rattus norvegicus, UniProt P15823+P23944+P43140); experiment: Binding affinity at Alpha-1 adrenergic receptors on rat cortical membranes by [3H]prazosin displacement.
T2 sequence (P15823 whole entry): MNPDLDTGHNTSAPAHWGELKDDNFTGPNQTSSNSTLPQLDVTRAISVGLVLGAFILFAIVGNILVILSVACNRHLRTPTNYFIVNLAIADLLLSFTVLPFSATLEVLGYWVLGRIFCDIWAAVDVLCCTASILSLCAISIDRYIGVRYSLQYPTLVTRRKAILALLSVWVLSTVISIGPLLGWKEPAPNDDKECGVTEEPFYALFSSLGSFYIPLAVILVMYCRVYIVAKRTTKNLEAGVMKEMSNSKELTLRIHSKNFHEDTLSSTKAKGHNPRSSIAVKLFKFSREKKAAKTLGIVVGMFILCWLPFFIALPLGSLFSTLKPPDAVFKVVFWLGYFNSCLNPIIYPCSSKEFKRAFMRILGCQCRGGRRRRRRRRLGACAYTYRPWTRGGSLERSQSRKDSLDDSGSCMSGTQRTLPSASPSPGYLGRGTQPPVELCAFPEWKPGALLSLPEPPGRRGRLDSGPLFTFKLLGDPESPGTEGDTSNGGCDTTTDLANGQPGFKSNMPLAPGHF
T2 sequence (P23944 whole entry): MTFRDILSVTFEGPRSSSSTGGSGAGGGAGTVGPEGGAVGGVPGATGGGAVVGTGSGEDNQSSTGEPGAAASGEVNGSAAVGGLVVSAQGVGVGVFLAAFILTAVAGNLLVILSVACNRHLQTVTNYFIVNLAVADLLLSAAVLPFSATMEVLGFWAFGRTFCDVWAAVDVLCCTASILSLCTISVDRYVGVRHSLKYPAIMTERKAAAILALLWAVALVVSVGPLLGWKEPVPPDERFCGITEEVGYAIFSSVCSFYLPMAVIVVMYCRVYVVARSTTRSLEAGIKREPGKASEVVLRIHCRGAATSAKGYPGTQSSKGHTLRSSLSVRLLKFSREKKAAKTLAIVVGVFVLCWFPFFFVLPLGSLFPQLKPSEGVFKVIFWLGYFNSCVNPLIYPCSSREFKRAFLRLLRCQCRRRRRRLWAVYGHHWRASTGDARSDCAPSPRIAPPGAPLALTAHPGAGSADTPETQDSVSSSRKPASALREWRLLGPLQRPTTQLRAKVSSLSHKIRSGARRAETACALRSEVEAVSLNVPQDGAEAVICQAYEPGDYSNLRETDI
T2 sequence (P43140 whole entry): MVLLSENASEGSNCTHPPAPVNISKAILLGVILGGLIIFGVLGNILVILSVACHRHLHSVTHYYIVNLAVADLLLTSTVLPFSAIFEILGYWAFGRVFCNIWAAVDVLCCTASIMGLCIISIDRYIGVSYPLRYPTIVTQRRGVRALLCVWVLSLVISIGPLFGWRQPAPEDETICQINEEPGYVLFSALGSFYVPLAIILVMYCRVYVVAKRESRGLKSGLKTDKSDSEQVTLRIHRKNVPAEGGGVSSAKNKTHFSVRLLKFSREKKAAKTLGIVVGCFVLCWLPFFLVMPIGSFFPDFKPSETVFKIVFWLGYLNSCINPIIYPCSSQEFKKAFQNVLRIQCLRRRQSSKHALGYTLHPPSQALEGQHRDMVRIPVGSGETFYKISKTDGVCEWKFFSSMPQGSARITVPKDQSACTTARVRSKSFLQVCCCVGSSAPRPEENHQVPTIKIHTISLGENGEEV
Method in brief: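 Rat cortical membranes incubated with [3H]-prazosin and test compound. Six concentrations per experiment, each run in triplicate; Ki derived from IC50 by the Cheng–Prusoff method and given as the mean of 2–3 experiments.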

Sodium-dependent serotonin transporter, sequence (P31652 whole entry): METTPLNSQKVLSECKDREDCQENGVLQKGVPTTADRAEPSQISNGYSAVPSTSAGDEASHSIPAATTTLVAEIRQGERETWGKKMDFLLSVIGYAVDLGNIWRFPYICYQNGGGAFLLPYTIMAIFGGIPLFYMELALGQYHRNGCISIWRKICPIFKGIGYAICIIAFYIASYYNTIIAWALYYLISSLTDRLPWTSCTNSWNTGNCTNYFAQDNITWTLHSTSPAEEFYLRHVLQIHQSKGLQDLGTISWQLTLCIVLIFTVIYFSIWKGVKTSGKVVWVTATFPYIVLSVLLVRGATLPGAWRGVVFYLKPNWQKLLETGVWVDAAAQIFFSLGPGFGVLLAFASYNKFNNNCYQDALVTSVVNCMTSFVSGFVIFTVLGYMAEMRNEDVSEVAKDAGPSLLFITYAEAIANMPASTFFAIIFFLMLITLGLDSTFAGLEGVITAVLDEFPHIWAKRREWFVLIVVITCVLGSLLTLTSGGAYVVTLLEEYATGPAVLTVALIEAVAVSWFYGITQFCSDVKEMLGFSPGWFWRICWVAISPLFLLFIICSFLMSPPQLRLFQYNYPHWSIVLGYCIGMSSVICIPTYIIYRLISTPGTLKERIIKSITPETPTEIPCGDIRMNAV

SMILES	inhibition [1] [%]	Ki [2] [nM]	inhibition [3] [%]	Ki [4] [nM]
N#Cc1ccc2[nH]cc([C@H]3CC[C@@H](N4CCCCC4)CC3)c2c1	0	22	3	
c1ccc(CN[C@H]2CC[C@H](c3c[nH]c4ccccc43)CC2)cc1	32	107	64	
Fc1ccc2[nH]cc([C@H]3CC[C@H](NCc4ccccc4)CC3)c2c1	11	16	8	
N#Cc1ccc2[nH]cc([C@H]3CC[C@H](NCCc4ccccc4)CC3)c2c1	0	1.98	56	
N#Cc1ccc2[nH]cc(C3=CCC(NCc4ccccc4)CC3)c2c1 (configuration not stated)	87	3.13	27	
c1ccc(CN[C@H]2CC[C@@H](c3c[nH]c4ccccc43)CC2)cc1	0	855	21	
N#Cc1ccc2[nH]cc([C@H]3CC[C@@H](NCCc4ccccc4)CC3)c2c1	0	7.5	40	
Fc1ccc2[nH]cc([C@H]3CC[C@@H](NCc4ccccc4)CC3)c2c1	3	21	9	
N#Cc1ccc2[nH]cc([C@H]3CC[C@H](N4CCCCC4)CC3)c2c1	0	152	14	
N#Cc1ccc2[nH]cc([C@H]3CC[C@H](N4CCc5ccccc5C4)CC3)c2c1	10	10		88
N#Cc1ccc2[nH]cc(C3=CCC(N4CCCCC4)CC3)c2c1 (configuration not stated)	0	178	10	
N#Cc1ccc2[nH]cc([C@H]3CC[C@@H](NCc4ccccc4)CC3)c2c1	15	7.5	17	
N#Cc1ccc2[nH]cc([C@H]3CC[C@@H](N4CCc5ccccc5C4)CC3)c2c1	0	1.23		337
COc1ccc2c(c1)CCN([C@H]1CC[C@@H](c3c[nH]c4ccc(C#N)cc43)CC1)C2	21	0.1	11	
COc1cccc2c1CCN([C@H]1CC[C@@H](c3c[nH]c4ccc(C#N)cc43)CC1)C2	7	0.61		
N#Cc1ccc2[nH]cc(C3=CCC(NCCc4ccccc4)CC3)c2c1 (configuration not stated)	41	1.54	32	
COc1cccc2c1CN([C@H]1CC[C@H](c3c[nH]c4ccc(C#N)cc43)CC1)CC2	46	7.5		
COc1ccc2c(c1)CN([C@H]1CC[C@H](c3c[nH]c4ccc(C#N)cc43)CC1)CC2	48	12		113
COc1ccc2c(c1)CCN(CCCc1c[nH]c3ccc(F)cc13)C2				58
COc1ccc2c(c1)CCN([C@H]1CC[C@H](c3c[nH]c4ccc(C#N)cc43)CC1)C2	74	8		228
COc1cccc2c1CCN([C@H]1CC[C@H](c3c[nH]c4ccc(C#N)cc43)CC1)C2	47	12		
N#Cc1ccc2[nH]cc([C@H]3CC[C@H](NCc4ccccc4)CC3)c2c1	37	25	28	
COc1cccc2c1CN([C@H]1CC[C@@H](c3c[nH]c4ccc(C#N)cc43)CC1)CC2	14	1.01		
COc1ccc2c(c1)CN([C@H]1CC[C@@H](c3c[nH]c4ccc(C#N)cc43)CC1)CC2	26	0.8	11	
Fc1ccc2[nH]cc(CCCN3CCc4ccccc4C3)c2c1	48			
